The values that follow come from article PMC6828636 (European Journal of Drug Metabolism and Pharmacokinetics, 2019).

pIC50, pKi: −log10 of the molar value. Where two headings read alike, the source gives them in different places.

One data set concerns the target CYP2C19 (Homo sapiens, UniProt P33261). Nature of the data set: CYP2C19 inhibition in human liver microsomes. In kind it is in vitro ADME. Particulars: read-out: IC50, CYP2C19; human liver microsomes; substrate S-mephenytoin. A digest of the protocol: (§1)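 Pooled human liver microsomes were incubated with standard CYP-selective substrates, with and without test compound at 0.03–100 μM. Standard selective inhibitors for each isoform ran in parallel as positive controls. Read-out was IC50. For CYP3A4 only, time-dependent inhibition was also tested after 30 min preincubation, using midazolam and testosterone as substrates.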

In the next data set the target is CYP2C9 (Homo sapiens, UniProt P11712). Nature of the data set: CYP2C9 inhibition in human liver microsomes. It counts as in vitro ADME. As to conditions: read-out: IC50, CYP2C9; human liver microsomes; substrate diclofenac. Summed up: as §1
For a further data set, the target named is CYP2D6 (Homo sapiens, UniProt P10635). In words: CYP2D6 inhibition in human liver microsomes. It counts as in vitro ADME. Particulars: read-out: IC50, CYP2D6; human liver microsomes; substrate dextromethorphan. Summed up: as §1
The target of another data set is T1, CYP2A6 (Homo sapiens, UniProt P11509).
T1 sequence (P11509 1-494): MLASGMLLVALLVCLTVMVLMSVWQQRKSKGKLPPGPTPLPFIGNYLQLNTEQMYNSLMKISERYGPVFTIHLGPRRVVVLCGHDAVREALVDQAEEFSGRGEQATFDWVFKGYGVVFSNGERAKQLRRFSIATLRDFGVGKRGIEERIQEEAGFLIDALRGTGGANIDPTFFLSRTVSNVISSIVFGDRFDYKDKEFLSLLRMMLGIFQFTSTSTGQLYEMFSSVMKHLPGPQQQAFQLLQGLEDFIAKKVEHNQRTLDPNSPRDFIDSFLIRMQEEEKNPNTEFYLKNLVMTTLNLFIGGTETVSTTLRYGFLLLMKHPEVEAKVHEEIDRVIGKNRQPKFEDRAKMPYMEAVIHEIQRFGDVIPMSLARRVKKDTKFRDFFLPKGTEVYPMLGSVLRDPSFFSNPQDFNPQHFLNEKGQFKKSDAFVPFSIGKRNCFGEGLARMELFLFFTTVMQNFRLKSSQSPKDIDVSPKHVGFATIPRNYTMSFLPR
Nature of the data set: CYP2A6 inhibition in human liver microsomes. It counts as in vitro ADME. As to conditions: read-out: IC50, CYP2A6; human liver microsomes; substrate coumarin. Summed up: as §1

Data set [1] in a line: Clinical plasma and intestinal concentrations of darolutamide. Details: species or system human.
For a further data set, the target named is UGT1A9 (Homo sapiens, UniProt O60656). Nature of the data set: UGT1A9 inhibition in human liver microsomes. In kind it is in vitro ADME. A digest of the protocol:
(§2)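 Glucuronidation of UGT-selective substrates was measured in human liver microsomes with and without test compound, using a rank-order approach. Standard inhibitors for each isoform were incubated in parallel as positive controls.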

The next data set addresses T2, CYP1A2 (Homo sapiens, UniProt P05177).
T2 sequence (P05177 1-516): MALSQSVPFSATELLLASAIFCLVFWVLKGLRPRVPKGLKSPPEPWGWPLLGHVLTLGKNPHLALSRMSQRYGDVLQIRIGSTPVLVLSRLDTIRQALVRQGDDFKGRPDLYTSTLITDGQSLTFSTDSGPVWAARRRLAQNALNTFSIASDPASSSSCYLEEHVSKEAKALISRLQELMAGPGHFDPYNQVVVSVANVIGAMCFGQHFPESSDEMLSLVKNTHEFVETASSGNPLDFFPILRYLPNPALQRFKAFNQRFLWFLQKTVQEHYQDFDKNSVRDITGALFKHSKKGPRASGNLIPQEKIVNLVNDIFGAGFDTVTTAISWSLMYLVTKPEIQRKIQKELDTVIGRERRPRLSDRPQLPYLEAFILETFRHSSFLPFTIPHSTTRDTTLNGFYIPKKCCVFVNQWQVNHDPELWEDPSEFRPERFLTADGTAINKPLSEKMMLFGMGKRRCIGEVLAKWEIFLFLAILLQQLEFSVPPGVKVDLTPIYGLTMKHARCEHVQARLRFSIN
In words: biochemical. In kind it is in vitro ADME. As to conditions: read-out: IC50, CYP1A2; human liver microsomes; substrate phenacetin.

Another data set has as its target T3, UGT1A1 (Homo sapiens, UniProt P22309).
T3 sequence (P22309 26-533): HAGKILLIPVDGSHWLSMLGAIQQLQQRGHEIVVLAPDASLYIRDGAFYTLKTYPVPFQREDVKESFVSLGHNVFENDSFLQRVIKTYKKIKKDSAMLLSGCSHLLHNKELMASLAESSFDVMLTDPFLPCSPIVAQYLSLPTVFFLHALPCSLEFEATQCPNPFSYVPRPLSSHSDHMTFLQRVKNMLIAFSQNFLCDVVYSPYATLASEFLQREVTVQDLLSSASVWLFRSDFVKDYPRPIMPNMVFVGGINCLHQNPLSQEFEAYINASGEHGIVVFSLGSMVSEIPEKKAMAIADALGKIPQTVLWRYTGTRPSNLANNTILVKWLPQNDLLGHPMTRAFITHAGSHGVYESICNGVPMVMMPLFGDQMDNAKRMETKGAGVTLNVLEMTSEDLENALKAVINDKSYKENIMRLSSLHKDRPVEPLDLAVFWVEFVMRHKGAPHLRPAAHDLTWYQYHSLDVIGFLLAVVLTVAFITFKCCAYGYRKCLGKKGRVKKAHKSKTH
Nature of the data set: UGT1A1 inhibition in human liver microsomes. In kind it is in vitro ADME. As to conditions: read-out: IC50, UGT1A1, substrate estradiol. A digest of the protocol: as §2

For the next data set, the target named is T4, CYP2B6 (Homo sapiens, UniProt P20813).
T4 sequence (P20813 1-491): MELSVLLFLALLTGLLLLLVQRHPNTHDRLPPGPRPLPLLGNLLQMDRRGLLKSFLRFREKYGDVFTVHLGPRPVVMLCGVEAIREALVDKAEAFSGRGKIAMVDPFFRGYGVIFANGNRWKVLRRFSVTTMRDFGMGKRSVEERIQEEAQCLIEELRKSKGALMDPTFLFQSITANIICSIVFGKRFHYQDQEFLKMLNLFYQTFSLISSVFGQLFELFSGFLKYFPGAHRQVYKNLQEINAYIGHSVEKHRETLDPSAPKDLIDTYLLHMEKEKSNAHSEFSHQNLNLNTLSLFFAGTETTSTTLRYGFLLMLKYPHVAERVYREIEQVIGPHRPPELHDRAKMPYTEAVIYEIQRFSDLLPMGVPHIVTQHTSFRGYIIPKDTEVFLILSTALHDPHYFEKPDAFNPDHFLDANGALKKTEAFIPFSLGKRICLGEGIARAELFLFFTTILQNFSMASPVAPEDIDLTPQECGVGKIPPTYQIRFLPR
In words: biochemical. It counts as in vitro ADME. Particulars: read-out: IC50, CYP2B6; human liver microsomes; substrate bupropion.

Another data set has as its target CYP3A4 (Homo sapiens, UniProt P08684). Nature of the data set: CYP3A4 inhibition in human liver microsomes. It counts as in vitro ADME. Particulars: human liver microsomes. A digest of the protocol:
as §1

A further data set has as its target T5, CYP2C8 (Homo sapiens, UniProt P10632).
T5 sequence (P10632 1-490): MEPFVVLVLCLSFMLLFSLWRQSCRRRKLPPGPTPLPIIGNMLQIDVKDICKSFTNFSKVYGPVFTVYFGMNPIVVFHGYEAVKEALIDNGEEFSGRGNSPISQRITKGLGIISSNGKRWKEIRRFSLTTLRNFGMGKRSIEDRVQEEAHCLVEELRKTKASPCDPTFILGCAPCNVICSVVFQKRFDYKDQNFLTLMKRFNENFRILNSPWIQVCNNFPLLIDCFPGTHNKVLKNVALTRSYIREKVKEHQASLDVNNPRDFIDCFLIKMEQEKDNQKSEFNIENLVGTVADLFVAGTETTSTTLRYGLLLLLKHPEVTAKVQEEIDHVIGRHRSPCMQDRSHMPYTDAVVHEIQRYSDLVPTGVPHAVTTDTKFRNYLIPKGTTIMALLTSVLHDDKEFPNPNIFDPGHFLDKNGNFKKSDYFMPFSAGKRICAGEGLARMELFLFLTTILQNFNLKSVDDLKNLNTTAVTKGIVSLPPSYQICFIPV
Nature of the data set: CYP2C8 inhibition in human liver microsomes. In kind it is in vitro ADME. As to conditions: read-out: IC50, CYP2C8; human liver microsomes; substrate amodiaquine. A digest of the protocol: as §1

The next data set addresses CYP2E1 (Homo sapiens, UniProt P05181). In words: CYP2E1 inhibition in human liver microsomes. In kind it is in vitro ADME. As to conditions: read-out: IC50, CYP2E1; human liver microsomes; substrate chlorzoxazone. A digest of the protocol: as §1
Data set [2] is classed as in vivo, human. Particulars: healthy male volunteers.
The conditions of data set [3]: cited from earlier work.
Data set [4] is described as follows: Phase I study: darolutamide effect on rosuvastatin pharmacokinetics. It counts as in vivo, human.
Where [5] appears, read: read-out: IC50, CYP3A4 (with pre-incubation), substrate midazolam, 30 min pre-incubation.
Setting [6] is: read-out: IC50, CYP3A4 (with pre-incubation), substrate testosterone, 30 min pre-incubation.
The mark [7] stands for this setting: read-out: IC50, CYP3A4, substrate midazolam.
Where [8] appears, read: read-out: IC50, CYP3A4, substrate testosterone.
The mark [9] stands for this setting: midazolam 1 mg and dabigatran etexilate 75 mg cocktail, darolutamide 600 mg.

Chain of CYP3A4 (P08684 whole entry): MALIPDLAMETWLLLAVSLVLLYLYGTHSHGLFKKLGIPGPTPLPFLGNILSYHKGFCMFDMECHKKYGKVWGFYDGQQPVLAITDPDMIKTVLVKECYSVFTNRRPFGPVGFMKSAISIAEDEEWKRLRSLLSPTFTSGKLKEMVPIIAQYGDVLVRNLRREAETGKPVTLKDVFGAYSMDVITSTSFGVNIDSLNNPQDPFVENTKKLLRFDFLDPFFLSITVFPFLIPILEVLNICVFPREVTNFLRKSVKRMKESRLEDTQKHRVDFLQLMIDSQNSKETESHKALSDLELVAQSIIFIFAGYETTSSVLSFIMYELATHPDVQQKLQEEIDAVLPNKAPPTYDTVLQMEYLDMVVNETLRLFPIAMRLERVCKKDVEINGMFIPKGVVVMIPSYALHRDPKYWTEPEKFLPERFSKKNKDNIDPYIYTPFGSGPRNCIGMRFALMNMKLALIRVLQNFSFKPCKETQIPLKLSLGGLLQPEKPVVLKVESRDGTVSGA
Chain of CYP2C9 (P11712 whole entry): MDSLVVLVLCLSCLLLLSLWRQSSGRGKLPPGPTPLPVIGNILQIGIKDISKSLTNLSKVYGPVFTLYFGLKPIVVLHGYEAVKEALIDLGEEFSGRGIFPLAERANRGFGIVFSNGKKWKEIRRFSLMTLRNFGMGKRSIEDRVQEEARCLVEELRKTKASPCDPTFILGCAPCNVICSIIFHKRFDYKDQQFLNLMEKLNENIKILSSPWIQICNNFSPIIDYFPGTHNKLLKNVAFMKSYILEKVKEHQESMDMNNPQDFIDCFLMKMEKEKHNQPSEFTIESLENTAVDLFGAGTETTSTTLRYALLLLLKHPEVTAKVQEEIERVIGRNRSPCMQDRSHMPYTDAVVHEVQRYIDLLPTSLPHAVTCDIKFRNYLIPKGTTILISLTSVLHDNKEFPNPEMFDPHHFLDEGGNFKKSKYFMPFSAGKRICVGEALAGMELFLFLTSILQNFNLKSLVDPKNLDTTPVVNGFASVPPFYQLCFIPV
Chain of CYP2D6 (P10635 whole entry): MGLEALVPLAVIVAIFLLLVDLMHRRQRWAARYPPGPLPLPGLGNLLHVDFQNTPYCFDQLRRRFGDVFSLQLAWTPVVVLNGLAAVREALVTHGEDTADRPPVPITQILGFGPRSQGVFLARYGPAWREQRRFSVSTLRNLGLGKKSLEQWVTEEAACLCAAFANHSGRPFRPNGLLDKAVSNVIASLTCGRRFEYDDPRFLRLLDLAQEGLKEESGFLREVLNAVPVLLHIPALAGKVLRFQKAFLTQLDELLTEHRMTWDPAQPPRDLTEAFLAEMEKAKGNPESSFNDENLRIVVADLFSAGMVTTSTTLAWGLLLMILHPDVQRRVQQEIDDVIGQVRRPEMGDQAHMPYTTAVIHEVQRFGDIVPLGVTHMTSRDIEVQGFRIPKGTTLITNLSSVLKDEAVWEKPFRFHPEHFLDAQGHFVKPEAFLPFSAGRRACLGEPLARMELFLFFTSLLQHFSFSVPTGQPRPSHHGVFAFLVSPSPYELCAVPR
Chain of CYP2E1 (P05181 whole entry): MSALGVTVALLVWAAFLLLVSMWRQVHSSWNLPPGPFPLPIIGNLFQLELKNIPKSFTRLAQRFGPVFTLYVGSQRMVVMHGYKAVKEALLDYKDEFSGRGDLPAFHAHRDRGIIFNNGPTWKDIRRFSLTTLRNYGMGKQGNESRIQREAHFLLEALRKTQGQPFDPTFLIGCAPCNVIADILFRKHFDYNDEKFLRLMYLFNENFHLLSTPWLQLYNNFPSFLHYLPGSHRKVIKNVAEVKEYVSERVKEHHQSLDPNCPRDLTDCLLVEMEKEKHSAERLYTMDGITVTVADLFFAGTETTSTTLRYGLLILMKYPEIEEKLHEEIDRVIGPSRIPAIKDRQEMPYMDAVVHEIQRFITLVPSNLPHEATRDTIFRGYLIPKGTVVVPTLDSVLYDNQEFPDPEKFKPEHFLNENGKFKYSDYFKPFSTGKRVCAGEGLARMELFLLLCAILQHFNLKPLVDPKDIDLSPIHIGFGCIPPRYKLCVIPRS
Chain of UGT1A9 (O60656 26-530): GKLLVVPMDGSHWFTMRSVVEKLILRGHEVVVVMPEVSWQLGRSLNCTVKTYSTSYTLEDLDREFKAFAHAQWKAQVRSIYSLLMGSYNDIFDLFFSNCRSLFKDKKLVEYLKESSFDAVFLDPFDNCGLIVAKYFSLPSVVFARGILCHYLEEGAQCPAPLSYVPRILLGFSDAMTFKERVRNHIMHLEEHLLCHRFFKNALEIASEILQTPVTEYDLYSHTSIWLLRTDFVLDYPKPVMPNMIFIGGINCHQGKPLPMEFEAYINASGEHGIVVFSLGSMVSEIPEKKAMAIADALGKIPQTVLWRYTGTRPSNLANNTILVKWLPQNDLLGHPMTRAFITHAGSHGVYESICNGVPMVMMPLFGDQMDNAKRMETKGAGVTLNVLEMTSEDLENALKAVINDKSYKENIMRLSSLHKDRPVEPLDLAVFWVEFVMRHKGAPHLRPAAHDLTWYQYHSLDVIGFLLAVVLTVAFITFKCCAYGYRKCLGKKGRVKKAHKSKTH
Chain of CYP2C19 (P33261 whole entry, canonical isoform): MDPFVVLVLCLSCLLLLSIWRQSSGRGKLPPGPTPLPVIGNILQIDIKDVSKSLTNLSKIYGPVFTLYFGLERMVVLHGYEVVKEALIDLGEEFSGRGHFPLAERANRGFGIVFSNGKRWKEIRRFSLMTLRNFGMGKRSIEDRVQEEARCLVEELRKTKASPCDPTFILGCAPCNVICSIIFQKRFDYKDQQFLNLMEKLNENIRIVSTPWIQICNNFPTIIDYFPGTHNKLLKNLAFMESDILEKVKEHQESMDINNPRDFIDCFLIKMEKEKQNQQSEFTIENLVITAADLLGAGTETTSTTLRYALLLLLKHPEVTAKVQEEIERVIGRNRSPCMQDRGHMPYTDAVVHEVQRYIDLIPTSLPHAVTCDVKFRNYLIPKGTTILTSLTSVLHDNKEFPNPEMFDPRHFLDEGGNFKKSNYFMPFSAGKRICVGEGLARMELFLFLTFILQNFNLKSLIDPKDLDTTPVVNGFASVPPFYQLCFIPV

Consider `C[C@@H](Cn1ccc(-c2ccc(C#N)c(Cl)c2)n1)NC(=O)c1cc([C@@H](C)O)[nH]n1` [(S,R)-darolutamide], for which the pIC50 was 4.33 on CYP2C19; 4.65 on CYP2C9; under 4.30 at CYP2D6; under 4.30 on CYP2A6; 4.90 at UGT1A9 (read-out: IC50, UGT1A9, substrate propofol); under 4.30 at CYP1A2. Besides, the pIC50 on UGT1A1 was 4.58; on CYP2B6 it was under 4.30; on CYP3A4 (setting [5]) it was under 4.30; at CYP3A4 (setting [6]) it was under 4.30; at CYP3A4 (setting [7]), under 4.30; on CYP3A4 (setting [8]) it was under 4.30. The pIC50 was 4.44 on CYP2C8 and under 4.30 at CYP2E1. In addition, the “plasma concentration of unbound drug” value in [1] was under 600 nM. Besides, the pKi on UGT1A9 (read-out: Ki, UGT1A9) is 5.20.

On to `C[C@H](O)c1cc(C(=O)N[C@@H](C)Cn2ccc(-c3ccc(C#N)c(Cl)c3)n2)n[nH]1` [(S,S)-darolutamide], for which the negative-log IC50 (pIC50) is under 4.30 on CYP2C19; under 4.30 on CYP2C9; 4.40 on CYP2D6; under 4.30 on CYP2A6; under 4.30 at CYP1A2; 4.50 at UGT1A1. The negative-log IC50 (pIC50) is under 4.30 on CYP2B6; under 4.30 on CYP3A4 (setting [5]); under 4.30 on CYP3A4 (setting [6]); under 4.30 on CYP3A4 (setting [7]); under 4.30 at CYP3A4 (setting [8]); 4.33 on CYP2C8. For the same compound, the pIC50 at CYP2E1 is under 4.30. The “plasma concentration of unbound drug” value in [1] is under 600 nM.

In the case of `Cc1ncc2n1-c1ccc(Cl)cc1C(c1ccccc1F)=NC2` [midazolam], in data set [2], the “tmax in the presence and absence of darolutamide” value is listed as “comparable”; the “t½ in the presence and absence of darolutamide” value is reported as “comparable”. Moreover, in [2] (setting [9]), the “reduction in Cmax with co-administered darolutamide versus alone” value was about 32%.

`[H]/N=C(/N)c1ccc(NCc2nc3cc(C(=O)N(CCC(=O)O)c4ccccn4)ccc3n2C)cc1` [non-conjugated dabigatran, dabigatran]: in data set [2], the “tmax in the presence and absence of darolutamide” value was “comparable”; the “t½ in the presence and absence of darolutamide” value is reported as “comparable”. Moreover, in [2] (setting [9]), the “reduction in AUC with co-administered darolutamide versus alone” value worked out at 9% and the “reduction in Cmax with co-administered darolutamide versus alone” value was 16%.

With `CC(C)c1nc(N(C)S(C)(=O)=O)nc(-c2ccc(F)cc2)c1/C=C/[C@@H](O)C[C@@H](O)CC(=O)O` [rosuvastatin], in data set [3], the “fraction absorbed (fa)” value is reported as 0.5. In data set [3] (single dose of 5 mg rosuvastatin, healthy subjects, fasted condition), the “AUC(0–24)” value is 19.2 ng·h/mL. Moreover, the “effect of darolutamide comedication on t½” value in data set [4] (healthy subjects) is “did not affect”. Further, the “increase in rosuvastatin exposure with darolutamide” value in data set [4] (healthy subjects, rosuvastatin 5 mg, darolutamide 600 mg twice daily) is “approximately fivefold”. Besides, the “observed exposure as % of the reported fasted AUC(0–24)” value in data set [4] (human, in vivo) was 34%. Further, the “incidence of treatment-emergent AEs, alone versus with concomitant darolutamide” value in data set [4] (single doses of rosuvastatin 5 mg) is given as “similar”.
